Many of the other results were omitted from the sample, so hits are more common in it than they were.
Cdc25B block = human M-phase inducer phosphatase 2 inhibition. P30305. recombinant Cdc25B, OMFP fluorescence Ex485/Em525. inhibition, %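 (compounds tested at 10 µM final in the well)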. 0.1% of 65,000 active. AID 368; in the data active = inhibition above about 50%
Ecoli WT expand = blocks growth of wild type E. coli BW25113; OD600 absorbance; 0.15% of 98,000 active; growth inhibition, % at 100 µM;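 active = growth inhibition above about 50% at one test dose, limit read from the data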;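 note: growth measured after 20 h incubation at 37 °C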
MMP-13 inhibitor = inhibitors of human MMP13; P45452; MMP-13 fTHP FRET cleavage, Mca fluorescence; inhibition, % at 4 µM; 0.07% of 65,000 active;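 active = inhibition above the mean of compound-free control plate wells plus 3 SD, cut at about 14% in these data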
Ecoli tolC = blocks growth of E. coli BW25113 tolC mutant; OD615; growth inhibition, % at 10 µM (by protocol); 2.2% of 65,000 active;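 active = growth inhibition at or above a cutoff equal to the mean over every tested compound plus 3 SD, cut at about 60% in these data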;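 note: growth measured after 20 h incubation at 37 °C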
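Test system: E. coli BW25113 ΔtolC::kan bacteria; incubation: 37 °C, 20 h exposure; medium: LB broth supplemented with 50 µg/mL kanamycin; read-out basis: percent growth inhibition; signal: A615 absorbance measurement; compound: 10 µM final, single dose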
DUSP1 inh = blocks human MKP-1 phosphatase activity; recombinant MKP-1, OMFP hydrolysis fluorescence; inhibition, %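 (compounds tested at a single concentration somewhere between 10 and 100 µM)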; 0.15% of 65,000 active;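 active = inhibition above about 50%, limit read from the data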
HePTP inhibitor = human HePTP phosphatase inhibition | inhibition, % at 20 µM | AID 521 | P35236 | 0.64% of 110,000 active | recombinant HePTP phosphatase activity, OD absorbance; in the data active = inhibition above about 50%
Redox H2O2 = generates H2O2 by redox cycling in DTT. shares compounds with DUSP1 inh. Redox cycling H2O2 generation, phenol red/HRP. EC50, µM. 60 tested, under 10 active. AID 672; call rule not given here
A number is an active result; i = inactive; nt = no result shown.

SMILES	Cdc25B block	Ecoli WT expand	MMP-13 inhibitor	Ecoli tolC	DUSP1 inh	HePTP inhibitor	Redox H2O2
CCn1cc(C(=O)NCc2ccco2)c(=O)c2cc(F)c(N3CCN(C(=O)c4ccco4)CC3)cc21	i	90.0	i	i	i	i	nt
O=C(O)CCN1C(=O)c2ccccc2C1=O	i	i	i	i	i	i	nt
O=C(COc1ccc2ccccc2c1)Nc1ccc(S(=O)(=O)Nc2nccs2)cc1	nt	nt	nt	nt	nt	i	nt
CCCCn1c(SCC(=O)c2ccc(OC)cc2OC)nc2cc(S(N)(=O)=O)ccc21	i	i	i	i	53.8	i	i
CC(=O)c1cccc(-c2ccc(/C=C3\C(=O)NC(=O)C(C#N)=C3C)o2)c1	nt	nt	nt	nt	nt	71.6	nt

Compound activity from PubChem BioAssay.
